In ChEMBL document CHEMBL1147985, “Novel benzodifuran analogs as potent 5-HT2A receptor agonists with ocular hypotensive activity” (Bioorg Med Chem Lett, 2007):

Experiments:
[1] = target: T1, 5-hydroxytryptamine receptor 2A (Rattus norvegicus, UniProt P14842); experiment: Displacement of [125I]DOI from 5HT2A receptor in rat cerebral cortex; assay type: tissue-based
Method in brief: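 Competition binding against the agonist radioligand [125I]DOI at rat brain (cerebral cortex) 5-HT2A receptors. Values are means of at least three experiments.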

[2] = target: T1, 5-hydroxytryptamine receptor 2A; experiment: (§1) Agonist activity at 5HT2A receptor in rat A7r5 cells assessed as intracellular calcium mobilization relative to 5HT; assay type: functional, cell-based
Method in brief: (§2)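 Native 5-HT2 receptors in rat vascular smooth muscle A7r5 cells; receptor-mediated intracellular Ca2+ mobilization read on FLIPR. Emax expressed relative to the 5-HT response. Values are means of at least three experiments.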

[3] = target: 5-hydroxytryptamine receptor 2A (Rattus norvegicus) (UniProt P14842); experiment: as §1; assay type: functional, cell-based; method in brief: as §2
Chain of 5-hydroxytryptamine receptor 2A (Rattus norvegicus) (P14842 whole entry): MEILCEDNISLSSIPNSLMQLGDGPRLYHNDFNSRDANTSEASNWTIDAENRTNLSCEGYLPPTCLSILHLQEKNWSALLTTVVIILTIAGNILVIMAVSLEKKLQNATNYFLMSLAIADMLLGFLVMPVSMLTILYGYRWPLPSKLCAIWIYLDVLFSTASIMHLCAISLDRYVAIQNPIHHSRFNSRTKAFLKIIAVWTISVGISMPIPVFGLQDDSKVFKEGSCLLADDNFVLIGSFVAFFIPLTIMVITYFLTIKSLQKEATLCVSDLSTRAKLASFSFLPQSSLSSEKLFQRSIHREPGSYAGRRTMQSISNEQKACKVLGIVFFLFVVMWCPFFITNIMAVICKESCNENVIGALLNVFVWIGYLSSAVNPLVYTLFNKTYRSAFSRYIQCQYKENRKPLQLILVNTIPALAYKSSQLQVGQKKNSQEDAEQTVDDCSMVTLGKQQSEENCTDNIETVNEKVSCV

Cynomolgus monkey = experiment: Reduction of intra ocular pressure in cynomolgus monkey at 300 ug; assay type: functional, organism-based, Macaca fascicularis, Eye; set-up: Activity: scale not given: the % may be the effect or the level left
[4] = target: 5-hydroxytryptamine receptor 2A (Rattus norvegicus) (UniProt P14842); experiment: Agonist activity at 5HT2A receptor in rat A7r5 cells assessed as intracellular calcium mobilization; assay type: functional, cell-based; method in brief: as §2
[5] = target: 5-hydroxytryptamine receptor 2B (Rattus norvegicus, UniProt P30994); experiment: Agonist activity at 5HT2B receptor in rat stomach fundus assessed as […] relative to 5HT; assay type: functional
Chain of 5-hydroxytryptamine receptor 2B (P30994 whole entry): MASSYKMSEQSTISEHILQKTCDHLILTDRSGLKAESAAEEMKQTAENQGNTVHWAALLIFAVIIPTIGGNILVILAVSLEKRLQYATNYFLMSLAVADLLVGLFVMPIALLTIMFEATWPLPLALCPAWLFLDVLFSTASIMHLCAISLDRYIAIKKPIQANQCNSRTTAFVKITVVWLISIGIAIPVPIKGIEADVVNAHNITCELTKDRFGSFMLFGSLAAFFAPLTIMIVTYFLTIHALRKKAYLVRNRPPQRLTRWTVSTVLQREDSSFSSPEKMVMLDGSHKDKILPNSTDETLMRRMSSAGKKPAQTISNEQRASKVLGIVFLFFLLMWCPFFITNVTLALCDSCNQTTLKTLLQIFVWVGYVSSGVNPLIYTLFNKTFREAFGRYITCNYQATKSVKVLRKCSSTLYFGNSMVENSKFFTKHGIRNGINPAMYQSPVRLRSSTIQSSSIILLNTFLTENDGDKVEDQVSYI
Method in brief: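 Functional 5-HT2B response measured in isolated rat stomach fundus tissue, run by a contract lab. Emax given relative to 5-HT. Means of at least three experiments.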

[6] = target: T2, 5-hydroxytryptamine receptor 2C (Rattus norvegicus) (UniProt P08909); experiment: Agonist activity at 5HT2C receptor expressed in […] cells assessed as intracellular calcium mobilization; assay type: functional, cell-based
T2 sequence (whole entry): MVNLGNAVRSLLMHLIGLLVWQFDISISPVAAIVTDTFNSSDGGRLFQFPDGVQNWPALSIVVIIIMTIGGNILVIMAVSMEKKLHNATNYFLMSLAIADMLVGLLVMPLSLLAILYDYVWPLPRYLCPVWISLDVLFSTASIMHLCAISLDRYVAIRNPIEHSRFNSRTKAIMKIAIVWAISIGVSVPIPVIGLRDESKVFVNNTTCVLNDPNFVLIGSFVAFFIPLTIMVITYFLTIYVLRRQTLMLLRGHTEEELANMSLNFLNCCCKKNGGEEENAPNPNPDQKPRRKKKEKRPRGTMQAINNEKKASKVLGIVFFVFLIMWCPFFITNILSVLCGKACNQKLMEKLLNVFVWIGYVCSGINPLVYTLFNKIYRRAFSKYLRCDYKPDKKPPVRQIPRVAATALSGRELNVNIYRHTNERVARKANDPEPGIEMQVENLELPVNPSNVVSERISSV
Method in brief: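 SR3T3 cells expressing recombinant rat 5-HT2C receptor; intracellular Ca2+ mobilization measured on FLIPR, as for the A7r5 assay. Emax taken relative to 5-HT. Values are means of at least three experiments.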

[7] = target: T3, 5-hydroxytryptamine receptor 2C (Rattus norvegicus, UniProt P08909); experiment: Agonist activity at 5HT2C receptor expressed in […] cells assessed as intracellular calcium mobilization relative to 5HT
T3 sequence (P08909 whole entry): T2 sequence (whole entry)

T1 sequence (P14842 whole entry): as the sequence (P14842 whole entry) above

Row | SMILES | IC50 [1] | EC50 [2] | Emax [3] | Activity (Cynomolgus monkey) | Emax [4] | EC50 [5] | Emax [6] | EC50 [7] | EC50 (Cynomolgus monkey; Macaca fascicularis, Eye)
1 | COCc1c2ccoc2c(C[C@@H](C)N)c2ccoc12 | 0.11 nM | 3.6 nM | 72% | – | – | – | – | – | –
2 | COC(=O)CCc1c2c(c(C[C@@H](C)N)c3c1OCC3)OCC2 | 0.86 nM | 26 nM | 40% | – | – | – | – | – | –
3 | C[C@@H](N)Cc1c2ccoc2c(CO)c2ccoc12 | 0.31 nM | 33 nM | 38% | – | – | – | – | – | –
4 | C[C@@H](N)Cc1c2c(c(CC(=O)O)c3c1OCC3)OCC2 | 104 nM | 4970 nM | 45% | – | – | – | – | – | –
5 | CC(N)Cc1c2c(c(Br)c3c1OCC3)OCC2 (stereo not given) | 0.3 nM | 13 nM | 47% | – | – | – | – | – | –
6 | Cc1noc(-c2c3c(c(C[C@@H](C)N)c4c2OCC4)OCC3)n1 | 910 nM | 8190 nM | 27% | – | – | – | – | – | –
7 | C[C@@H](N)[C@H](O)c1c2c(c(Br)c3c1OCC3)OCC2 | 0.7 nM | 32.7 nM | – | 24% | 96% | 6.2 nM | 100% | 39 nM | –
8 | COc1cc(C[C@@H](C)N)c(OC)cc1I | 0.46 nM | 17.8 nM | 33% | – | 33% | – | – | – | 2.72 nM
9 | C[C@@H](N)[C@@H](O)c1c2c(c(Br)c3c1OCC3)OCC2 (racemic) | 2.6 nM | 87.8 nM | 56% | – | – | – | – | – | –
10 | COCc1c2c(c(C[C@@H](C)N)c3c1OCC3)OCC2 | 0.28 nM | 12 nM | – | 36.8% | 54% | – | 99% | 12.6 nM | –
11 | Cc1noc(Cc2c3ccoc3c(C[C@@H](C)N)c3ccoc23)n1 | 0.38 nM | 16.9 nM | – | 27% | 60% | 23 nM | 95% | 82 nM | –
12 | COCCOCc1c2c(c(C[C@@H](C)N)c3c1OCC3)OCC2 | 0.88 nM | 71 nM | – | – | 50% | 5.8 nM | 93% | 8.6 nM | –
13 | C[C@@H](N)Cc1c2c(c(CO)c3c1OCC3)OCC2 | 1 nM | 175 nM | 43% | – | – | – | – | – | –
14 | C[C@@H](N)Cc1c2c(c(CCC(=O)O)c3c1OCC3)OCC2 | 4700 nM | > 1000 nM | 15% | – | – | – | – | – | –
15 | Cc1noc(Cc2c3c(c(C[C@@H](C)N)c4c2OCC4)OCC3)n1 | 1.6 nM | 49.2 nM | – | – | 33% | 130 nM | 69% | 689 nM | –
16 | COC(=O)c1c2c(c(C[C@@H](C)N)c3c1OCC3)OCC2 | 14 nM | 880 nM | 48% | – | – | – | – | – | –
17 | Cc1noc(CCc2c3c(c(C[C@@H](C)N)c4c2OCC4)OCC3)n1 | 1 nM | > 10000 nM | 7% | – | – | – | – | – | –
